In article PMC3163034 (Digestive diseases and sciences, 2011):
Counter-ions that a name gives are not always drawn.

Tests used:
[1] = Blood pressure and heart rate by tail-cuff in DSS mice; format: in vivo; settings: transanal treatment, compared to naive group
Summary of the method: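 Mice received DSS in drinking water for 7 days plus daily transanal test compound (100 or 10 mg/kg/day) suspended in ddH2O, 0.25 ml total, via blunt needle. Naive controls received transanal water only. Heart rate and blood pressure were taken by automated noninvasive tail-cuff on DSS day 6, 1 h before (Pre) and 2 h after (Post) transanal dosing. Data are mean ± SD.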

[2] = Ussing-chamber permeability across excised mouse intestinal segments; format: in vitro ADME, mice; settings: for Peff, Colon (mean ± SD) / Peff, Small intestine (mean ± SD): 1 mg/ml mucosal side, pH 7.4, 37°C
Summary of the method: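 Freshly isolated jejunum and left-sided colon from naive and 7-day DSS-treated mice, mounted with 0.3 cm2 exposed area. Both sides held 5 ml Krebs buffer, pH 7.4, 37°C, gassed with 95% O2/5% CO2. Test compound added mucosally (final 1 mg/ml). Serosal samples taken every 20 min from 0 to 120 min, in triplicate, and measured by LC-MS/MS. Peff = (dC/dt)·V/(A·Co).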

[3] = Colonic mucosa and mesenteric blood flow by laser Doppler perfusion imaging; format: in vivo, mice; settings: 7 days of DSS, transanal treatment, n = 6; for Colonic blood flow at the mucosal level: naive 1.91 ± 0.26, mean ± SD; for Mesenteric blood flow: naive 2.82 ± 0.23, mean ± SD
Summary of the method: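 After 7 days of DSS in drinking water, with daily transanal test compound (10 or 100 mg/kg/day) or water, and naive controls, mice (n = 6/group) were anesthetized just before harvest. Median laparotomy exposed the mesentery. A […] LDPI beam 12 cm above scanned the mesentery and 2 cm of distal colonic mucosa. Perfusion was normalized to total pixel area (mean ± SD).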

[4] = Plasma levels of orally administered AT1a antagonists in DSS-treated mice; format: in vivo; settings: 10 mg/kg; for Cmax at 2 h: mouse, plasma, po
Summary of the method: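 Mice given DSS for 7 days received test compound orally at 10 mg/kg and were killed 2 h later. Plasma was collected by cardiac puncture, diluted tenfold in mobile phase, and quantified by LC-MS/MS on a C18 column (150 × 2.0 mm, 0.2 ml/min). Data are mean ± SD, n = 5.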

[5] = rats; cited from earlier work
[6] = Normal rat jejunum, Ussing chamber; cited from earlier work
[7] = 2 h after oral administration, DSS mice

| Peff, Colon (mean ± SD) ([2]; DSS-treated mice (7 days)) | Peff, Small intestine (mean ± SD) ([2]; DSS-treated mice (7 days)) | Peff, Colon (mean ± SD) ([2]; Normal (naive) mice) | Peff, Small intestine (mean ± SD) ([2]; Normal (naive) mice) | permeability coefficient compared to other AT1aR-antagonists ([2]; Ussing chamber, both naive- and DSS-treated specimens) | Colonic blood flow at the mucosal level [3] | Mesenteric blood flow [3] | plasma level compared to candesartan [4, 7] | plasma level compared to losartan [4, 7] | Cmax at 2 h [4] | SMILES | Heart rate [1] | oral 50% effective dose (ED50, blood pressure lowering) [5] | Peff, Small intestine [6] |
| --- | --- | --- | --- | --- | --- | --- | --- | --- | --- | --- | --- | --- | --- |
| 2.66 ± 0.96 ×10⁻⁶ cm/s | 1.52 ± 1.31 ×10⁻⁶ cm/s | 1.58 ± 1.24 ×10⁻⁶ cm/s | 1.37 ± 0.15 ×10⁻⁶ cm/s | threefold to sixfold lower | failed to change | failed to change | over tenfold lower | threefold lower | 37.8 ± 26.4 ng/mL | CCCCc1ncc(CO)n1Cc1ccc(-c2ccccc2-c2nn[nH]n2)cc1 [DCL, 2-butyl-1-[[2′-(2H-tetrazol-5-yl)[1,1′-biphenyl]-4-yl]methyl]-1H-imidazole-5-methanol] | not significantly different | > 100 mg/kg |  |
| 5.77 ± 3.37 ×10⁻⁶ cm/s | 5.24 ± 1.4 ×10⁻⁶ cm/s | 6.4 ± 5.6 ×10⁻⁶ cm/s | 4.21 ± 1.67 ×10⁻⁶ cm/s |  | 0.88 ± 0.32 | 1.97 ± 0.58 |  |  | 117 ± 87 ng/mL | CCCCc1nc(Cl)c(CO)n1Cc1ccc(-c2ccccc2-c2nn[nH]n2)cc1 [losartan, 2-butyl-4-chloro-1-[[2′-(2H-tetrazol-5-yl)[1,1′-biphenyl]-4-yl]methyl]-1H-imidazole-5-methanol, mono-potassium salt] | not significantly different | 0.59 mg/kg |  |
|  |  |  |  |  |  |  |  |  |  | C[C@H](N[C@@H](CCc1ccccc1)C(=O)O)C(=O)N1CCC[C@H]1C(=O)O [Enalaprilat] |  |  | 6e+12 ×10⁻⁶ cm/s |
| 5.94 ± 4.41 ×10⁻⁶ cm/s | 3.85 ± 2.03 ×10⁻⁶ cm/s | 4.13 ± 3.04 ×10⁻⁶ cm/s | 7.85 ± 5.91 ×10⁻⁶ cm/s |  | 0.92 ± 0.20 | 1.56 ± 0.33 |  |  | 569 ± 188 ng/mL | CCOc1nc2cccc(C(=O)O)c2n1Cc1ccc(-c2ccccc2-c2nnn[nH]2)cc1 [candesartan, 2-ethoxy-1-[[2′-(2H-tetrazol-5-yl)[1,1′-biphenyl]-4-yl]methyl]-1H-benzimidazole-7-carboxylic acid] | did decline significantly |  |  |
